Screening data: PubChem BioAssay, several laboratories
CHT block = human CHT choline transport inhibition; Q9GZV3; CHT-expressing cells, membrane potential dye, choline response; active compounds read low; B-score at 10 µM; actives 0.86% (n = 310,000); AID 488975;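 active = B-score over 3 SD under the library average, and starting fluorescence ratio not unusually high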;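 note: choline stimulus applied at its EC90 after an EC20 pre-addition; B-score computed on integrated fluorescence ratio after choline addition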
Target sequence (Q9GZV3 whole entry, looked up): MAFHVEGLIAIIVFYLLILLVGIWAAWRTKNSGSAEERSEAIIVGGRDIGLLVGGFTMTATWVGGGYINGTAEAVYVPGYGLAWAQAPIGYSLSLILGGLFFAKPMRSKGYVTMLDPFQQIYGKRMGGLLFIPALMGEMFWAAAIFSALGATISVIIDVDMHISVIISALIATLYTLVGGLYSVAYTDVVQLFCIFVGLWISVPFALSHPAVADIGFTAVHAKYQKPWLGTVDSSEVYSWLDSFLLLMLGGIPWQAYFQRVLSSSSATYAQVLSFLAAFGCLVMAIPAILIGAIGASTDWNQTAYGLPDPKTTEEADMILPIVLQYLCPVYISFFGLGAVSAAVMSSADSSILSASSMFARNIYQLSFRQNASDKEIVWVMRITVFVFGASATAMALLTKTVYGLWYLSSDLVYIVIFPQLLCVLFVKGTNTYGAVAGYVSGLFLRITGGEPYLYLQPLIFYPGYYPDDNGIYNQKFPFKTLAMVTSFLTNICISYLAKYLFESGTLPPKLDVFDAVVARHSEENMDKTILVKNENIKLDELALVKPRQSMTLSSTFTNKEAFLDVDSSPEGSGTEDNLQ
Lipid droplet = modulators of hepatic lipid droplet formation; AML12 mouse hepatocytes, oleate lipid droplets, BODIPY imaging; inhibition, % at 6.5 µM; actives 0.4% (n = 240,000); AID 1656;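 active = lipid droplet intensity inhibited by at least 50%, with more than 500 cells counted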
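Assay system: AML12 hepatocytes (mouse); Probe or stimulus: oleic acid at 100 µM to induce lipid droplet formation; Dosing: compound at 6.5 µM only; Schedule: compound with oleate, overnight; Detection: fluorescence imaging, 20x objective, two fields per well; Measure: % inhibition of lipid droplet signal.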
HSF1 activator = increases HSF-1 driven luciferase reporter signal | NIH3T3-HGL HSF-1 luciferase reporter, MG132, 8 h; 100% = twice DMSO control signal | AID 504408 | actives 1.7% (n = 300,000) | activation, % at 9 µM;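 active = mean replicate activation of at least 50% with a set share of replicates each reaching 50%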
CHT allo act = allosterically activates the human high affinity choline transporter; CHT-expressing cells, membrane potential dye, choline EC20; active compounds read high; LV-AA mutant CHT in HEK293 cells; AID 488977; Q9GZV3; B-score at 10 µM; actives 0.49% (n = 310,000);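 active = initial fluorescence not abnormally high and integrated response B-score, plate-corrected, over 3 SD above library mean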
HSF1 inhib = HSF1 inhibition. NIH3T3-HGL HSE-luciferase, MG132-induced, luminescence 8 h; active compounds read low. activity change, negative = inhibition, % at 7.5 µM (by protocol). actives 0.77% (n = 300,000);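 active = more than half of replicate wells show activity change below -50%, luminescence cut by over half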;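 note: luciferase reports HSF-1 transcriptional activity via heat shock element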
PHOSPHO1 inh = inhibitors of human PHOSPHO1 phosphatase | inhibition, % at 13.3 µM | recombinant PHOSPHO1, absorbance phosphatase assay | AID 1565 | Q8TCT1 | actives 1.1% (n = 290,000); in the data active = inhibition above about 60%
CHT activ conf = confirmation of human choline transporter (CHT) activators. AID 504833. shares compounds with CHT allo act. CHT-expressing cells, membrane potential dye fluorescence (FDSS); % of choline EC20–EC90 response window; HEK293 expressing CHT LV-AA mutant; choline added at its EC20. actives 91% (n = 2,500). activation, % at 10 µM;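 active = primary screen active, with duplicate mean activation above negative control mean plus 3 SD, cut at about 11% in these data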
HEK293 MP dye = counter-screen for CHT activators: effect in parental HEK293 cells; shares compounds with CHT allo act; membrane potential dye fluorescence (FDSS); measured after EC20 choline addition; ratio readout change at 10 µM, hits read low; actives 62% (n = 2,500); AID 623908;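 active = duplicate-averaged ratio beyond 3 SD from buffer wells, up or down, though filed actives are nearly all decreases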
Large screens that a line does not name were inactive (follow-up assays come after a bar, where shown). Most compounds without a hit are left out; they make up all but 4.9% or so of the library.

CN1CCN(NC(=O)c2cc(-c3ccc(Cl)s3)nc3ccccc23)CC1	none | CHT activ conf inactive | HEK293 MP dye -37
Cn1c(=O)c2c(nc(SCCN3CCOCC3)n2C)n(C)c1=O	none | CHT activ conf 51.3 | HEK293 MP dye -51.5
Cc1cc(N2CCOCC2)nc2ccc(NC(=S)NCCC(C)C)cc12	none | CHT activ conf 19 | HEK293 MP dye -25
CC(C)(C)OC(=O)N[C@@H](Cc1ccccc1)c1nnc(SCC(N)=O)o1	none
Cc1cc(NCCCN(C)C)n2nc(-c3cccs3)cc2n1	CHT allo act 13 | CHT activ conf 38.8 | HEK293 MP dye -88.9
CCn1c(NCc2cc(Br)ccc2NS(=O)(=O)c2ccc(C)cc2)nc2ccccc21	none (no result: Lipid droplet)
Cc1ccc(NC(=O)CSc2ccc3nnc(-c4ccccn4)n3n2)cc1	none
COC1=C(Nc2ccccc2)C(=O)c2ccccc2C1=O	none | CHT activ conf 35 | HEK293 MP dye -58
Cc1cc(C)c2[nH]c(=O)c(C(c3nnnn3CC3CCCO3)N3CCCC(C)C3)cc2c1 (configuration not stated)	CHT allo act 7.3 | CHT activ conf inactive | HEK293 MP dye inactive
COC(=O)c1cc(C(=O)N2CCN(c3cccc(Cl)c3)CC2)cc([N+](=O)[O-])c1	Lipid droplet inconclusive, CHT allo act 7.64 | CHT activ conf 33.3 | HEK293 MP dye inactive
CCC(C)NC(=O)CSc1nc2ccc(N3CCOCC3)cc2c(=O)n1CCc1ccccc1 (configuration not stated)	none
O=C(Nc1c(Cl)cccc1Cl)c1cc(=O)n(Cc2ccccc2)c(=O)[nH]1	none
O=C1CSC(=Nc2cccc(Cl)c2Cl)N1Cc1cccnc1	none
Cc1ccc(S(=O)(=O)N2CCN(S(=O)(=O)N3CCCCC3)CC2)cc1C	none
CSc1nc2nccc(-c3ccc(Cl)cc3)n2n1	none
O=C(c1ccco1)n1c(=S)nc2ccccn21	none (no result: Lipid droplet) | CHT activ conf 34 | HEK293 MP dye -24
COc1ccc(C(=O)NC2CCCN(Cc3ccccc3F)C2)c(OC)c1OC (configuration not stated)	none
COCCNc1c2c(nc3ccccc13)CCC2	none | CHT activ conf 44 | HEK293 MP dye -40
COc1ccc(-n2c(O)cnc2Nc2nc(C)cc(C)n2)cc1OC	CHT allo act 7.17 | CHT activ conf 27.8 | HEK293 MP dye -47.6
Cc1cc(=O)oc2c(C)c(OCC(=O)NC3CC(C)(C)NC(C)(C)C3)ccc12	CHT allo act 8.2 | CHT activ conf 47 | HEK293 MP dye -54
CC(OC(=O)CC(NC(=O)c1ccccc1Cl)c1ccccc1)C(=O)Nc1cccc(Cl)c1Cl (configuration not stated)	none | CHT activ conf 31 | HEK293 MP dye inactive
Cc1[nH]c2ccccc2c1CN1CCC(Cc2ccccc2)CC1	none
CCOc1ccc(CNC(=O)C2CCN(C(=O)N3CC(C)Oc4ccccc43)CC2)cc1 (configuration not stated)	none
O=C(/C=N/O)NCCCN1CCCCCC1	none
C#CC[N+]1(CC#Cc2ccc(C#CC[N+]3(CC#C)CCOCC3)cc2)CCOCC1	none | CHT activ conf 38 | HEK293 MP dye -41
COc1ccc(C(C)=O)cc1CSc1nc2ccccc2c(=O)n1-c1ccccc1C	none | CHT activ conf 25 | HEK293 MP dye inactive
Cc1cc(C)cc(NC(=S)/C(=C(\[O-])c2ccc(Cl)cc2Cl)[n+]2ccc(C(C)(C)C)cc2)c1	none
C[n+]1c2n(c3ccccc31)N=C(c1ccccc1)CS2	CHT allo act 7.1 | CHT activ conf 58 | HEK293 MP dye -55
Fc1ccc(N2CCN(c3ncnc4nc[nH]c34)CC2)cc1	none
Cn1c(=O)c(=O)n(C)c2cc(S(=O)(=O)N3CCC(N4CCCCC4)CC3)ccc21	CHT allo act 10 (no result: Lipid droplet, PHOSPHO1 inh) | CHT activ conf 77 | HEK293 MP dye -77
Cn1c(=O)c2c(-c3ccccc3)n(CCCN3CCOCC3)cc2n(C)c1=O	none | CHT activ conf 79 | HEK293 MP dye -52
Nn1c(SC/C=C/c2ccccc2)nnc1-c1cccnc1	none
CN(Cc1ccon1)C(=O)CC1C(=O)NCCN1Cc1ccccc1C(F)(F)F (configuration not stated)	none (no result: CHT block, CHT allo act)
NCc1cc2c3c(c1)CCCN3CCC2	none | CHT activ conf 13 | HEK293 MP dye -100
CCOC(=O)c1c(NC(=O)COc2cccc3c2CCN(C)C3=O)sc2c1CCC2	none | CHT activ conf 25 | HEK293 MP dye inactive
O=C1/C(=C/c2cccs2)COc2ccccc21	none
O=C(CN1C(=O)CCC1=O)Nc1nc(-c2ccccn2)cs1	none (no result: Lipid droplet)
CCCc1cc(=O)oc2cc(OCC(=O)NCCCN3CCOCC3)ccc12	none | CHT activ conf 37.1 | HEK293 MP dye -35.5
COc1ccc(C(C)=O)cc1CSc1nnc2c(Cl)cc(Cl)cn12	CHT allo act 9.6 | CHT activ conf 84 | HEK293 MP dye -89
Cc1ccc(C)c(OCCC(=O)OCC(=O)N2CCN(S(=O)(=O)c3ccc(Cl)cc3)CC2)c1	HSF1 inhib inconclusive (no result: Lipid droplet, PHOSPHO1 inh)
O=C(O)c1cc(-c2ccc3ccccc3c2)nc2ccc(F)cc12	none
C=CCN1CCN(C(c2cc(OC)ccc2OC)c2nnnn2CC2CCCO2)CC1 (configuration not stated)	CHT allo act 6.3 (no result: Lipid droplet) | CHT activ conf 16 | HEK293 MP dye inactive
COc1ccc(-n2cc(-c3ccccc3)c3c(N4CCOCC4)ncnc32)cc1	none
COc1ccc(C)cc1Nc1c2c(nc3ccccc13)CCC2	CHT allo act 6.8 (no result: Lipid droplet) | CHT activ conf 36 | HEK293 MP dye -27
CS(=O)(=O)Nc1ccc(-c2cn3c(n2)SCC3)cc1	none
CN1CCN(c2nc3ccccc3nc2C(C#N)C(=O)OC2CCCCC2)CC1 (configuration not stated)	CHT allo act 8.6 (no result: Lipid droplet) | CHT activ conf 44 | HEK293 MP dye -48
COc1cc2c(cc1OC)C(c1cccc([N+](=O)[O-])c1)N(C(=O)c1ccc(F)cc1)CC2 (configuration not stated)	CHT allo act 7.1 (no result: Lipid droplet) | CHT activ conf 46 | HEK293 MP dye inactive
COc1ccc(C)cc1Nc1n[n+](-c2ccccc2)c(-c2ccc(OC)c(OC)c2OC)s1	CHT allo act 9.92 (no result: Lipid droplet) | CHT activ conf 15.0 | HEK293 MP dye inactive
COCCOC(=O)c1c(NC(=O)CN2CCc3ccccc32)sc(C(N)=O)c1C	none
CCOC(=O)c1[nH]c2ccc(Br)cc2c1NC(=O)CCN1CCOCC1	none
O=C(CCc1nnc(-c2ccc3c(c2)OCO3)o1)N(Cc1ccncc1)CC1CCCO1 (configuration not stated)	none
